Reference: ChEMBL document CHEMBL1148708, “4-amino-5-substituted-3(2H)-pyridazinones as orally active antinociceptive agents: synthesis and studies on the mechanism of action” (2007)

Key:
Type in all cases: functional
[1] = tested on: Mus musculus; assay: Antinociceptive activity in Swiss albino mouse assessed as reduction of number of writhing at 20 mg/kg, po after 30 mins relative to control
Method in brief: (§1)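 Writhing counted in the mouse abdominal constriction test after a chemical noxious stimulus. Compounds given per os 30 min before testing. Controls received CMC vehicle. Activity expressed as reduction in number of writhes versus controls.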

[2] = tested on: Rattus norvegicus; assay: Increase in noradrenaline release in Sprague-Dawley rat cerebral cortex at 30 mg/kg, po after 30 mins by microdialysis technique
Method in brief: (§2)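 Rat cerebral cortex microdialysis under chloral hydrate anesthesia (400 mg/kg) in a stereotaxic frame, using a vertical concentric probe perfused with solution containing MgCl₂ and 4 mM KCl. About 18 h after surgery, dialysate collected every 20 min and stored at -80 °C. Noradrenaline measured by HPLC with electrochemical detection. Release expressed against a baseline averaged from three samples taken just before drug dosing.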

[3] = tested on: Mus musculus; assay: Effect on Swiss albino mouse assessed as decrease in number of falls in 30 sec at 30 mg/kg, po after 45 mins by Rota-Rod test
Method in brief: (§3)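 Rotarod test in mice: falls from the rotating rod counted over 30 s, before treatment and at 15, 30 and 45 min after oral dosing. CMC vehicle controls.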

[4] = tested on: Mus musculus; assay: Antinociceptive activity in Swiss albino mouse assessed as reduction of number of writhing at 30 mg/kg, po after 30 mins relative to control; method in brief: as §1
[5] = tested on: Mus musculus; assay: Effect on Swiss albino mouse assessed as decrease in number of falls in 30 sec at 30 mg/kg, po after 15 mins by Rota-Rod test; method in brief: as §3
[6] = tested on: Mus musculus; assay: Effect on Swiss albino mouse assessed as decrease in number of falls in 30 sec at 30 mg/kg, po after 30 mins by Rota-Rod test; method in brief: as §3
[7] = tested on: Mus musculus; assay: Antinociceptive activity in Swiss albino mouse assessed as number of writhing in presence of yohimbine at 30 mg/kg, po after 30 mins relative to control
Method in brief: (§4)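 Mouse abdominal constriction (writhing) test with a chemical pain stimulus. Test drugs given orally 30 min before the test. Yohimbine given at 3 mg kg^-1 ip as α2-adrenoceptor antagonist pretreatment. Writhes counted and compared with CMC vehicle controls. Values are the mean of at least two experiments.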

[8] = tested on: Mus musculus; assay: Antinociceptive activity in Swiss albino mouse assessed as reduction of number of writhing at 10 mg/kg, po after 30 mins relative to control; method in brief: as §1
[9] = tested on: Mus musculus; assay: Effect on Swiss albino mouse assessed as decrease in number of falls in 30 sec at 10 mg/kg, po after 45 mins by Rota-Rod test; method in brief: as §3
[10] = tested on: Mus musculus; assay: Antinociceptive activity in Swiss albino mouse assessed as number of writhing in presence of yohimbine at 10 mg/kg, po after 30 mins relative to control; method in brief: as §4
[11] = tested on: Mus musculus; assay: Effect on Swiss albino mouse assessed as decrease in number of falls in 30 sec at 10 mg/kg, po after 30 mins by Rota-Rod test; method in brief: as §3
[12] = tested on: Mus musculus; assay: Effect on Swiss albino mouse assessed as decrease in number of falls in 30 sec at 10 mg/kg, po after 15 mins by Rota-Rod test; method in brief: as §3
[13] = tested on: Mus musculus; assay: Effect on Swiss albino mouse assessed as decrease in number of falls in 30 sec at 3 mg/kg, po after 45 mins by Rota-Rod test; method in brief: as §3
[14] = tested on: Mus musculus; assay: Effect on Swiss albino mouse assessed as decrease in number of falls in 30 sec at 3 mg/kg, po after 15 mins by Rota-Rod test; method in brief: as §3
[15] = tested on: Mus musculus; assay: Antinociceptive activity in Swiss albino mouse assessed as reduction of number of writhing at 3 mg/kg, po after 30 mins relative to control; method in brief: as §1
[16] = tested on: Mus musculus; assay: Effect on Swiss albino mouse assessed as decrease in number of falls in 30 sec at 3 mg/kg, po after 30 mins by Rota-Rod test; method in brief: as §3
[17] = tested on: Rattus norvegicus; assay: Increase in noradrenaline release in Sprague-Dawley rat cerebral cortex at 3 mg/kg, po after 30 mins by microdialysis technique; method in brief: as §2
[18] = tested on: Mus musculus; assay: Antinociceptive activity in Swiss albino mouse assessed as number of writhing in presence of yohimbine at 3 mg/kg, po after 30 mins relative to control; method in brief: as §4
[19] = tested on: Rattus norvegicus; assay: Increase in noradrenaline release in Sprague-Dawley rat cerebral cortex at 10 mg/kg, po after 30 mins by microdialysis technique; method in brief: as §2
[20] = tested on: Mus musculus; assay: Antinociceptive activity in Swiss Albino mouse assessed as number of writhing in presence of yohimbine at 20 mg/kg, po after 30 mins relative to control; method in brief: as §4
[21] = tested on: Mus musculus; assay: Effect on Swiss albino mouse assessed as decrease in number of falls in 30 sec at 20 mg/kg, po after 15 mins by Rota-Rod test; method in brief: as §3
[22] = tested on: Mus musculus; assay: Effect on Swiss albino mouse assessed as decrease in number of falls in 30 sec at 20 mg/kg, po after 30 mins by Rota-Rod test; method in brief: as §3
[23] = tested on: Mus musculus; assay: Effect on Swiss albino mouse assessed as decrease in number of falls in 30 sec at 20 mg/kg, po after 45 mins by Rota-Rod test; method in brief: as §3
[24] = tested on: Rattus norvegicus; assay: Increase in noradrenaline release in Sprague-Dawley rat cerebral cortex at 20 mg/kg, po after 30 mins by microdialysis technique; method in brief: as §2
[25] = organism: Mus musculus; assay: Antinociceptive activity in Swiss albino mouse assessed as reduction of number of writhing after 30 mins relative to control; method in brief: as §1
[26] = organism: Mus musculus; assay: Effect on Swiss albino mouse assessed as decrease in number of falls in 30 sec after 45 mins of treatment by Rota-Rod test; method in brief: as §3
[27] = organism: Rattus norvegicus; assay: Increase in noradrenaline release in Sprague-Dawley rat cerebral cortex after 30 mins by microdialysis technique; method in brief: as §2
[28] = organism: Mus musculus; assay: Effect on Swiss albino mouse assessed as decrease in number of falls in 30 sec after 15 mins of treatment by Rota-Rod test; method in brief: as §3
[29] = organism: Mus musculus; assay: Effect on Swiss albino mouse assessed as decrease in number of falls in 30 sec after 30 mins of treatment by Rota-Rod test; method in brief: as §3

## CCN(CC)c1c(-c2ccn(C)n2)c(-c2ccccc2)nn(C)c1=O
[1]
  Activity: 27.1

## C=Cc1c(-c2cccs2)nn(CCCC)c(=O)c1N
[1]
  Activity: 25.2

## Cc1nn(C)c(=O)c(N)c1-c1ccn(C)n1
[2]
  Activity: 188.5%
[3]
  Activity: 1.8
[4]
  Activity: 15.9
[5]
  Activity: 3.9
[6]
  Activity: 2.6
[7]
  Activity: 31.7

## C=Cc1c(-c2cccs2)nn(C)c(=O)c1N
[1]
  Activity: 30.2

## C=Cc1c(C2CCCC2)nn(C)c(=O)c1N
[8]
  Activity: 27.7

## C=Cc1c(C)nn(C)c(=O)c1NC
[9]
  Activity: 2
[10]
  Activity: 32
[11]
  Activity: 2.5
[8]
  Activity: 17.6
[12]
  Activity: 3.7

## C=Cc1c(-c2ccc(F)cc2)nn(C)c(=O)c1N
[1]
  Activity: 27.2

## Cn1ccc(-c2c(-c3ccccc3)nn(C)c(=O)c2N)n1
[13]
  Activity: 2.3
[14]
  Activity: 4.2
[15]
  Activity: 13.6
[16]
  Activity: 3.1
[17]
  Activity: 190.1%
[18]
  Activity: 31.1

## C=Cc1c(C2CCCCC2)nn(C)c(=O)c1N
[9]
  Activity: 2.9
[19]
  Activity: 182.1%
[10]
  Activity: 32.5
[11]
  Activity: 3.4
[8]
  Activity: 14.4
[12]
  Activity: 4.1

## COC(=O)[C@@H]1[C@H]2C[C@H]3c4[nH]c5ccccc5c4CCN3C[C@@H]2CC[C@@H]1O [YOHIMBINE]
[18]
  Activity: 31.7

## C=Cc1c(C)nn(C)c(=O)c1NCC
[9]
  Activity: 2.5
[19]
  Activity: 176.2%
[10]
  Activity: 29
[11]
  Activity: 3.2
[8]
  Activity: 16.8
[12]
  Activity: 3.9

## CCNc1c(-c2ccn(C)n2)c(-c2ccccc2)nn(C)c1=O
[20]
  Activity: 29.6
[21]
  Activity: 2.6
[22]
  Activity: 1.8
[23]
  Activity: 2.1
[1]
  Activity: 14.1
[24]
  Activity: 173.7%

## C=Cc1c(-c2ccncc2)nn(CCCC)c(=O)c1N
[1]
  Activity: 35.3
[24]
  Activity: 97.5%

## C=Cc1c(-c2ccccc2)nn(C)c(=O)c1NCC
[13]
  Activity: 1.9
[14]
  Activity: 3.4
[15]
  Activity: 17.4
[16]
  Activity: 2.3
[18]
  Activity: 28.1

## CC(=O)[O-].O=CC(O)C(O)C(O)C(O)CO.[Na+] (stereo not given)
[25]
  Activity: 33.2
[26]
  Activity: 2.2
[27]
  Activity: 100%
[28]
  Activity: 3.6
[29]
  Activity: 3

## C=Cc1c(-c2ccc(Br)cc2)nn(C)c(=O)c1N
[1]
  Activity: 35.7
[24]
  Activity: 107%

## C=Cc1c(-c2ccncc2)nn(C)c(=O)c1N
[20]
  Activity: 34.1
[21]
  Activity: 3.5
[22]
  Activity: 2.8
[23]
  Activity: 2.1
[1]
  Activity: 18.7

## Cc1nnc(-c2c(-c3ccccc3)nn(C)c(=O)c2N)o1
[13]
  Activity: 1.5
[14]
  Activity: 2.7
[15]
  Activity: 19.5
[16]
  Activity: 2.3
[18]
  Activity: 34.2

## C=Cc1c(-c2ccc(F)cc2)nn(CCCC)c(=O)c1N
[1]
  Activity: 33.6

## Cc1nc(-c2c(-c3ccccc3)nn(C)c(=O)c2N)cs1
[9]
  Activity: 2
[19]
  Activity: 181.3%
[10]
  Activity: 33.6
[11]
  Activity: 2.7
[8]
  Activity: 14.7
[12]
  Activity: 3.8

## Cn1nc(-c2ccccc2)c(-c2cc[nH]n2)c(N)c1=O
[13]
  Activity: 2.3
[14]
  Activity: 3.7
[15]
  Activity: 15.9
[16]
  Activity: 2.8
[17]
  Activity: 168.4%
[18]
  Activity: 26.5

## C=Cc1c(-c2ccccc2)nn(CCCC)c(=O)c1NC
[20]
  Activity: 31.9
[21]
  Activity: 4
[22]
  Activity: 3.3
[23]
  Activity: 2.5
[1]
  Activity: 21.6

## C=Cc1c(C)nn(CCCC)c(=O)c1N
[1]
  Activity: 36.7
[24]
  Activity: 95.9%
